Values belong to the compound of their own block, whether it stands above or below them. Active and inactive are the calls of the source. The rule behind the calls is not given here.
Tests used:
[1] = species: Papio hamadryas; test: Activity at baboon liver mitochondrial MAO-B assessed as initial rate of H2O2 production after 6 mins
Summary of the method: (§1)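 Baboon liver mitochondria stored at −70 °C and diluted with phosphate buffer containing 50% glycerol. MAO-B at 0.15 mg protein/mL in 100 mM sodium phosphate, pH 7.4, 37 °C, with eight substrate concentrations spanning two orders of magnitude. Incubation lasted 6 or 8 min (linear period). Stopped with (R)-deprenyl on ice, then centrifuged. H2O2 measured by peroxidase-coupled spectrophotometry against an 11–88 µM calibration. Duplicates; Michaelis–Menten fit gave Km, Vmax (nmol/min-mg), Vmax/Km.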

[2] = species: Papio hamadryas; test: Ratio of Vmax to Km for baboon liver mitochondrial MAO-B assessed per mg of protein after 6 mins; summary of the method: as §1
[3] = species: Papio hamadryas; test: Activity at baboon liver mitochondrial MAO-B assessed as H2O2 production at 500 uM after 6 to 15 mins pretreated with (R)-deprenyl
Summary of the method: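 Mitochondria (0.3 mg protein/mL) were preincubated with (R)-deprenyl at 37 °C in 100 mM sodium phosphate, pH 7.4. They were then added to 500 µM substrate to give 0.15 mg protein/mL, with chromogenic solution, at 37 °C. Reactions were stopped with (R)-deprenyl, and H2O2 was measured by peroxidase-coupled spectrophotometry. Values were compared with fully active controls preincubated without inactivator.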

[4] = species: Papio hamadryas; test: Activity at baboon liver mitochondrial MAO-B assessed as initial rate of H2O2 production after 6 mins assessed per mg of mitochondrial protein; summary of the method: as §1
[5] = species: Papio hamadryas; test: Activity at baboon liver mitochondrial MAO-B assessed as initial rate of H2O2 production after 10 mins
Summary of the method: (§2)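 Incubation time was set within the linear range for each substrate. Stopped with (R)-deprenyl on ice; peroxidase-coupled spectrophotometric read-out. Rates in nmol/min-mg protein, fitted to Michaelis–Menten. Triplicate or duplicate.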

[6] = species: Papio hamadryas; test: Activity at baboon liver mitochondrial MAO-B assessed as H2O2 production at 250 uM after 6 to 15 mins pretreated with (R)-deprenyl
[7] = species: Papio hamadryas; test: Activity at baboon liver mitochondrial MAO-B assessed as initial rate of H2O2 production after 10 mins assessed per mg of mitochondrial protein; summary of the method: as §2
[8] = species: Papio hamadryas; test: Ratio of Vmax to Km for baboon liver mitochondrial MAO-B assessed per mg of protein after 10 mins; summary of the method: as §2
[9] = species: Papio hamadryas; test: Activity at baboon liver mitochondrial MAO-B assessed as initial rate of H2O2 production after 15 mins assessed per mg of mitochondrial protein; summary of the method: as §2
[10] = species: Papio hamadryas; test: Activity at baboon liver mitochondrial MAO-B assessed as H2O2 production at 250 uM after 20 mins
Summary of the method: (§3)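 Baboon liver mitochondria (0.15 mg protein/mL) incubated with substrate and chromogenic solution at 37 °C in 100 mM sodium phosphate, pH 7.4. Reactions stopped at 2.5–20 min with (R)-deprenyl on ice and centrifuged. H2O2 read by peroxidase-coupled spectrophotometric assay against an 11–88 µM calibration. Triplicate, means ± SEM.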

[11] = species: Papio hamadryas; test: Activity at baboon liver mitochondrial MAO-B assessed as H2O2 production at 500 uM after 20 mins; summary of the method: as §3
[12] = species: Papio hamadryas; test: Activity at baboon liver mitochondrial MAO-B assessed as H2O2 production at 250 uM after 15 mins pretreated with MAOB inhibitor (R)-deprenyl
[13] = tested on: Mus musculus; test: Neurotoxicity in C57BL/6 mouse assessed as depletion of dopamine level in striatum at 238 umol/kg, ip after 7 days by HPLC-ECD analysis relative to control; format: toxicity, organism-based; settings: in vivo, 168 h
Summary of the method: (§4)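 Saline controls run alongside. Mice killed by cervical dislocation 7 days later. Striatal dopamine measured by HPLC-ECD, means ± SEM.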

[14] = species: Papio hamadryas; test: Activity at baboon liver mitochondrial MAO-B assessed as H2O2 production at Vmax concentration after 15 mins
[15] = species: Papio hamadryas; test: Ratio of Vmax to Km for baboon liver mitochondrial MAO-B assessed per mg of protein after 15 mins; summary of the method: as §2
[16] = species: Papio hamadryas; test: Activity at baboon liver mitochondrial MAO-B assessed as H2O2 production at 250 uM after 15 mins; summary of the method: as §3
[17] = species: Papio hamadryas; test: Activity at baboon liver mitochondrial MAO-B assessed as initial rate of H2O2 production after 15 mins; summary of the method: as §2
[18] = species: Papio hamadryas; test: Activity at baboon liver mitochondrial MAO-B assessed as initial rate of H2O2 production after 20 mins assessed per mg of mitochondrial protein; summary of the method: as §2
[19] = species: Papio hamadryas; test: Ratio of Vmax to Km for baboon liver mitochondrial MAO-B assessed per mg of protein after 20 mins; summary of the method: as §2
[20] = species: Papio hamadryas; test: Activity at baboon liver mitochondrial MAO-B assessed as H2O2 production at Vmax concentration after 20 mins
[21] = species: Papio hamadryas; test: Activity at baboon liver mitochondrial MAO-B assessed as initial rate of H2O2 production after 20 mins; summary of the method: as §2
[22] = species: Papio hamadryas; test: Activity at baboon liver mitochondrial MAO-B assessed as H2O2 production at 500 uM after 20 mins pretreated with MAOB inhibitor (R)-deprenyl
[23] = species: Papio hamadryas; test: Ratio of Vmax to Km for baboon liver mitochondrial MAO-B assessed per mg of protein after 12.5 mins
Summary of the method: (§5)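 Baboon liver mitochondrial fraction (0.15 mg protein/mL; protein by Bradford) was incubated with substrate in 100 mM sodium phosphate, pH 7.4, at 37 °C for 12.5 min. (R)-Deprenyl (5 mM stock) was added and the samples were placed on ice, then centrifuged. H2O2 was read by peroxidase-coupled spectrophotometry against an 11–88 µM calibration. Initial rates were taken at eight substrate levels, in duplicate. Km and Vmax came from a Michaelis–Menten fit, with rates as nmol H2O2/min-mg protein.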

[24] = species: Papio hamadryas; test: Activity at baboon liver mitochondrial MAO-B assessed as initial rate of H2O2 production after 12.5 mins; summary of the method: as §5
[25] = species: Papio hamadryas; test: Activity at baboon liver mitochondrial MAO-B assessed as initial rate of H2O2 production after 12.5 mins assessed per mg of mitochondrial protein; summary of the method: as §5
[26] = tested on: Mus musculus; test: Neurotoxicity in C57BL/6 mouse assessed as depletion of dopamine level in striatum at 167 umol/kg, ip after 7 days by HPLC-ECD analysis relative to control; format: toxicity, organism-based; settings: in vivo, 168 h; summary of the method: as §4
[27] = species: Papio hamadryas; test: Ratio of Vmax to Km for baboon liver mitochondrial MAO-B assessed per mg of protein after 8 mins; summary of the method: as §1
[28] = species: Papio hamadryas; test: Activity at baboon liver mitochondrial MAO-B assessed as initial rate of H2O2 production after 8 mins assessed per mg of mitochondrial protein; summary of the method: as §1
[29] = species: Papio hamadryas; test: Activity at baboon liver mitochondrial MAO-B assessed as initial rate of H2O2 production after 8 mins; summary of the method: as §1

- Km [1]: 58.9 µM
- Vmax/Km [2]: 0.85 min⁻¹
- Activity [3]: 5%
- Vmax [4]: 50 nmol/min/mg
Compound: NCCC(=O)c1ccccc1N

Compound: CN1CC=C(c2cccn2C)CC1
- Km [5]: 43.4 µM
- Activity [6]: 5%
- Vmax [7]: 22.2 nmol/min
- Vmax/Km [8]: 0.51 min⁻¹

Compound: CN1CC2CC2(c2ccccc2)C1.O=C(O)C(=O)O (racemic)
- Vmax [9]: 16.9 nmol/min
- Activity [10]: Active
- Activity [11]: Active
- Activity [12]: 1.79 µM
- Activity [13]: 111%
- Activity [14]: 6%
- Vmax/Km [15]: 0.11 min⁻¹
- Activity [16]: 27.3 µM
- Km [17]: 148 µM

Compound: CN1CC=C(c2ccccc2)C1
- Km [5]: 100 µM
- Vmax [7]: 27.9 nmol/min
- Vmax/Km [8]: 0.28 min⁻¹

Compound: CN1CCC(c2ccccc2)CC1
- Vmax [9]: inactive

Compound: CN1CCC(c2ccccc2)C1.O=C(O)C(=O)O (racemic)
- Vmax [18]: 8.37 nmol/min
- Activity [10]: Active
- Vmax/Km [19]: 0.04 min⁻¹
- Activity [13]: 99%
- Activity [20]: 6%
- Km [21]: 234 µM
- Activity [22]: 1.92 µM

Compound: CN1CC=C(c2ccccc2)CC1.Cl
- Vmax/Km [23]: 0.14 min⁻¹
- Km [24]: 81.8 µM
- Vmax [25]: 11.7 nmol/min
- Activity [3]: 5%
- Activity [26]: 27%

- Vmax/Km [27]: 0.17 min⁻¹
- Vmax [28]: 42.4 nmol/min/mg
- Km [29]: 249 µM
- Activity [3]: 5%
Compound: NCc1ccccc1

— ChEMBL document CHEMBL1165916, “Interactions of 1-methyl-3-phenylpyrrolidine and 3-methyl-1-phenyl-3-azabicyclo[3.1.0]hexane with monoamine oxidase B” (Bioorg Med Chem, 2010)
